Legend:
HeLa [1] = experiment: Inhibitory concentration against human immunodeficiency virus type 1 (with K103N/G190A resistant mutation) was determined in HeLa-CD4 MAGI assay; format: functional, cell-based
Outline: (§1)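 Tested against a panel of recombinant, isogenic HIV-1 viruses, wild type and NNRTI-resistant strains carrying engineered single or double RT mutations. The readout was IC50.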

HeLa [2] = experiment: Inhibitory concentration against human immunodeficiency virus type 1 (with K103N/V108I resistant mutation) was determined in HeLa-CD4 MAGI assay; format: functional, cell-based; outline: as §1
HeLa [3] = experiment: Inhibitory concentration against human immunodeficiency virus type 1 (with K103N/Y181C resistant mutation) was determined in HeLa-CD4 MAGI assay; format: functional, cell-based; outline: as §1
HeLa [4] = experiment: Inhibitory concentration against human immunodeficiency virus type 1 (with V106A/Y181C resistant mutation) was determined in HeLa-CD4 MAGI assay; format: functional, cell-based; outline: as §1
HeLa [5] = experiment: Inhibitory concentration against human immunodeficiency virus type 1 (with V108I/Y181C resistant mutation) was determined in HeLa-CD4 MAGI assay; format: functional, cell-based; outline: as §1
MT4 [6] = experiment: Ratio of cytotoxic concentration to that of inhibitory concentration as selectivity index was determined by MT-4 assay; format: functional, Homo sapiens
Outline: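 Index is the IC50 in uninfected MT4 cells divided by the antiviral IC50 in MT4 cells infected with wild-type HIV-1 or the nevirapine-resistant strain carrying RT mutation Y181C.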

MT4 [7] = experiment: Inhibitory concentration against wild type human immunodeficiency virus type 1 was determined by MT-4 assay; format: functional, cell-based
[8] = tested on: Human immunodeficiency virus 1; experiment: Inhibitory concentration against wild type human immunodeficiency virus type 1 was determined by recombinant virus assay; format: functional, organism-based
Outline: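 Isogenic recombinant HIV-1 carrying wild-type RT, tested in parallel with a panel of NNRTI-resistant RT mutants built on the same background; activity reported as IC50.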

MT4 [9] = experiment: Inhibitory concentration against nevirapine resistant strain (with Y181C mutation in HIV-1 RT gene) of human immunodeficiency virus type 1 was determined by MT-4 assay; format: functional, cell-based
HeLa [10] = experiment: Inhibitory concentration against human immunodeficiency virus type 1 (with G190A resistant mutation) was determined in HeLa-CD4 MAGI assay; format: functional, cell-based; outline: as §1
HeLa [11] = experiment: Inhibitory concentration against human immunodeficiency virus type 1 (with K103N resistant mutation) was determined in HeLa-CD4 MAGI assay; format: functional, cell-based; outline: as §1
HeLa [12] = experiment: Inhibitory concentration against human immunodeficiency virus type 1 (with V106A resistant mutation) was determined in HeLa-CD4 MAGI assay; format: functional, cell-based; outline: as §1
HeLa [13] = experiment: Inhibitory concentration against human immunodeficiency virus type 1 (with V108I resistant mutation) was determined in HeLa-CD4 MAGI assay; format: functional, cell-based; outline: as §1
HeLa [14] = experiment: Inhibitory concentration against human immunodeficiency virus type 1 (with Y181C resistant mutation) was determined in HeLa-CD4 MAGI assay; format: functional, cell-based; outline: as §1
HeLa [15] = experiment: Inhibitory concentration against human immunodeficiency virus type 1 (with Y188C resistant mutation) was determined in HeLa-CD4 MAGI assay; format: functional, cell-based; outline: as §1

SMILES | IC50 (HeLa [1]) [nM] | IC50 (HeLa [2]) [nM] | IC50 (HeLa [3]) [nM] | IC50 (HeLa [4]) [nM] | IC50 (HeLa [5]) [nM] | Ratio (MT4 [6]) | IC50 (MT4 [7]) [nM] | IC50 [8] [nM] | IC50 (MT4 [9]) [nM] | IC50 (HeLa [10]) [nM] | IC50 (HeLa [11]) [nM] | IC50 (HeLa [12]) [nM] | IC50 (HeLa [13]) [nM] | IC50 (HeLa [14]) [nM] | IC50 (HeLa [15]) [nM]
CCCc1c(O)nc2ccc(C#N)cc2c1OC1CCCC1 | > 2000 | > 2000 | > 2000 | > 2000 | > 2000 | >40000 | 120 | 65 | 2000 | 1 | > 2000 | 1300 | 240 | 1700 | 52
CCCc1c(O)nc2ccc(OC)cc2c1OC1CCCC1 | > 2000 | > 2000 | > 2000 | > 2000 | > 2000 | >40000 | 1010 | 420 | 24000 | 710 | > 2000 | > 2000 | 540 | 710 | 160
CCc1c(O)nc2ccc(Cl)cc2c1OC1CCCC1 | 640 | > 2000 | > 2000 | ~1000 | 780 | >40000 | 78 | 72 | 1020 | 12 | > 2000 | > 2000 | 260 | 6 | 54
CC(C)c1c(OC#CC2CC2)c2cc(F)ccc2[nH]c1=O | 100 | 720 | 620 | 220 | 11 | 16000 |  | 10 | 25 | 5 | 400 | 150 | 26 | 15 | 23
CCCc1c(O)nc2ccc(C)cc2c1OC1CCCC1 | > 2000 | > 2000 | > 2000 | > 2000 | > 2000 | >40000 | 970 | 400 | 6400 | 150 | > 2000 | > 2000 | 710 | 410 | 240
CCCc1c(O)nc2ccc(F)c([N+](=O)[O-])c2c1OCC1CCC1 | > 2000 | > 2000 | > 2000 | 1000 | > 2000 | >8000 | 1200 | 1100 | 1800 | 540 | > 2000 | > 2000 | ~1000 | > 2000 | 250
CC(C)Nc1cccnc1N1CCN(C(=O)c2cc3cc(NS(C)(=O)=O)ccc3[nH]2)CC1 [DELAVIRDINE] | 8000 | 3400 | 1250 | 10000 | 10000 |  |  | 159 |  | 35 | 2650 | 870 | 97 |  | 124
O=C1Nc2ccc(Cl)cc2[C@@](C#CC2CC2)(C(F)(F)F)O1 [EFAVIRENZ] | 552 |  | 43 | 3 | 3 |  |  |  |  | 7 | 23 | 1 |  | 2 | 1
Cc1ccnc2c1NC(=O)c1cccnc1N2C1CC1 [NEVIRAPINE] |  |  | > 50000 | > 10000 | > 10000 |  |  | 89 |  | > 10000 |  | ~10000 |  | > 10000 | 
